Tests used:
Cavia porcellus [1] = species: Cavia porcellus; assay: Relative potency against electrically evoked contractions of the guinea pig ileum(GPI).; type: functional; parameters: reference not given here
Cavia porcellus [2] = species: Cavia porcellus; assay: In vitro inhibition of electrically evoked contractions of the guinea pig ileum (GPI); type: functional
Summary of the method: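 Guinea pig ileum preparation, electrically stimulated; peptidase inhibitors (10 µM bestatin, 0.3 µM thiorphan) added to the tissue bath 5 min before each experiment. IC50 for inhibition of contractions taken from at least three replicates in tissues from different animals.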

[3] = target: Delta-type opioid receptor (Rattus norvegicus, UniProt P33533); assay: Compound was evaluated for binding affinity against delta opioid receptor of rat forebrain using [3H]-DPDPE as the radioligand using competition binding assays.
Mu-type opioid receptor = Mu-type opioid receptor (Rattus norvegicus, UniProt P33535); assay: Compound was evaluated for binding affinity against Opioid receptor mu 1 of rat forebrain using [3H]DAMGO as the radioligand using competition binding assays.
[4] = target: Kappa-type opioid receptor (Cavia porcellus, UniProt P41144); assay: Compound was evaluated for binding affinity against Opioid receptor kappa 1 using as the radioligand using competition binding assays.
[5] = target: T1, Opioid receptors; mu & delta (Homo sapiens) (UniProt P41143+P35372); assay: Ki ratio which is the ratio of Ki of k opioid receptor to the Ki of mu opioid receptor to the Ki of delta opioid receptor; 1/2.2/47; type: protein assay
[6] = target: T1, Opioid receptors; mu & delta (Homo sapiens); assay: Ki ratio which is the ratio of Ki of k opioid receptor to the Ki of mu opioid receptor to the Ki of delta opioid receptor; 1/1.3/92; type: protein assay
[7] = target: T1, Opioid receptors; mu & delta (Homo sapiens); assay: Ki ratio which is the ratio of Ki of k opioid receptor to the Ki of mu opioid receptor to the Ki of delta opioid receptor; 1.3/1/27; type: protein assay
[8] = target: T1, Opioid receptors; mu & delta (Homo sapiens); assay: Ki ratio which is the ratio of Ki of k opioid receptor to the Ki of mu opioid receptor to the Ki of delta opioid receptor; 3.6/1/74; type: protein assay

Row | SMILES | Relative potency (Cavia porcellus [1]) | IC50 (Cavia porcellus [2]) [nM] | Ki [3] [nM] | Ki (Mu-type opioid receptor) [nM] | Ki [4] [nM] | further results
1 | CC[C@H](C)[C@H](NC(=O)[C@H](CCCN=C(N)N)NC(=O)[C@H](CCCN=C(N)N)NC(=O)[C@H](CC(C)C)NC(=O)[C@H](Cc1ccccc1)NC(=O)CNC(=O)CNC(=O)[C@@H](N)Cc1ccc(O)cc1)C(=O)N[C@@H](CCCN=C(N)N)C(=O)N1CCC[C@H]1C(=O)N[C@@H](CCCCN)C(=O)N[C@@H](CC(C)C)C(=O)N[C@@H](CCCCN)C(N)=O [listing 1 of 2 here] | 100 |  |  |  |  | 
2 | CC[C@H](C)[C@H](NC(=O)[C@H](CCCN=C(N)N)NC(=O)[C@H](CCCN=C(N)N)NC(=O)[C@@H]1CCNC(=O)C[C@@H](NC(=O)[C@@H](N)Cc2ccc(O)cc2)C(=O)NCC(=O)N[C@@H](Cc2ccccc2)C(=O)N1)C(=O)N[C@@H](CCCN=C(N)N)C(=O)N1CCC[C@H]1C(=O)N[C@@H](CCCCN)C(=O)N[C@@H](CC(C)C)C(=O)N[C@@H](CCCCN)C(N)=O [listing 1 of 2 here] | 96 |  |  |  |  | 
3 | CC[C@H](C)[C@H](NC(=O)[C@H](CCCN=C(N)N)NC(=O)[C@H](CCCN=C(N)N)NC(=O)[C@@H]1CCNC(=O)C[C@@H](NC(=O)[C@@H](N)Cc2ccc(O)cc2)C(=O)NCC(=O)N[C@@H](Cc2ccccc2)C(=O)N1)C(=O)N[C@@H](CCCN=C(N)N)C(=O)N1CCC[C@H]1C(=O)N[C@@H](CCCCN)C(=O)N[C@@H](CC(C)C)C(=O)N[C@@H](CCCCN)C(N)=O [listing 2 of 2 here] |  | 0.23 | 12 | 0.17 | 0.13 | 
4 | CC[C@H](C)[C@H](NC(=O)[C@H](CCCN=C(N)N)NC(=O)[C@H](CCCN=C(N)N)NC(=O)[C@@H]1CNC(=O)C[C@@H](NC(=O)[C@@H](N)Cc2ccc(O)cc2)C(=O)NCC(=O)N[C@@H](Cc2ccccc2)C(=O)N1)C(=O)N[C@@H](CCCN=C(N)N)C(=O)N1CCC[C@@H]1C(=O)N[C@@H](CCCCN)C(=O)N[C@@H](CC(C)C)C(=O)N[C@@H](CCCCN)C(N)=O |  |  |  |  |  | Ki ratio [5]: kappa/mu/delta
5 | CC[C@H](C)[C@H](NC(=O)[C@H](CCCN=C(N)N)NC(=O)[C@H](CCCN=C(N)N)NC(=O)[C@@H]1CNC(=O)C[C@@H](NC(=O)[C@@H](N)Cc2ccc(O)cc2)C(=O)NCC(=O)N[C@@H](Cc2ccccc2)C(=O)N1)C(=O)N[C@@H](CCCN=C(N)N)C(=O)N1CCC[C@H]1C(=O)N[C@@H](CCCCN)C(=O)N[C@@H](CC(C)C)C(=O)N[C@@H](CCCCN)C(N)=O [listing 1 of 2 here] |  | 0.16 | 10.2 | 0.49 | 0.22 | 
6 | CC[C@H](C)[C@H](NC(=O)[C@H](CCCN=C(N)N)NC(=O)[C@H](CCCN=C(N)N)NC(=O)[C@H](CCN=C(N(C)C)N(C)C)NC(=O)[C@H](Cc1ccccc1)NC(=O)CNC(=O)[C@@H](CC(=O)O)NC(=O)[C@@H](N)Cc1ccc(O)cc1)C(=O)N[C@@H](CCCN=C(N)N)C(=O)N1CCC[C@H]1C(=O)N[C@@H](CCCCN)C(=O)N[C@@H](CC(C)C)C(=O)N[C@@H](CCCCN)C(N)=O | 122 | 0.18 | 7.52 | 0.32 | 0.14 | 
7 | CC[C@H](C)[C@H](NC(=O)[C@H](CCCN=C(N)N)NC(=O)[C@H](CCCN=C(N)N)NC(=O)[C@H](CCCN=C(N(C)C)N(C)C)NC(=O)[C@H](Cc1ccccc1)NC(=O)CNC(=O)[C@@H](CC(=O)O)NC(=O)[C@@H](N)Cc1ccc(O)cc1)C(=O)N[C@@H](CCCN=C(N)N)C(=O)N1CCC[C@H]1C(=O)N[C@@H](CCCCN)C(=O)N[C@@H](CC(C)C)C(=O)N[C@@H](CCCCN)C(N)=O | 12 | 1.78 | 14.2 | 0.28 | 0.36 | 
8 | CC[C@H](C)[C@H](NC(=O)[C@H](CCCN=C(N)N)NC(=O)[C@H](CCCN=C(N)N)NC(=O)[C@H](CC(C)C)NC(=O)[C@H](Cc1ccccc1)NC(=O)CNC(=O)CNC(=O)[C@@H](N)Cc1ccc(O)cc1)C(=O)N[C@@H](CCCN=C(N)N)C(=O)N1CCC[C@H]1C(=O)N[C@@H](CCCCN)C(=O)N[C@@H](CC(C)C)C(=O)N[C@@H](CCCCN)C(N)=O [listing 2 of 2 here] |  | 0.22 |  |  |  | 
9 | CC[C@H](C)[C@H](NC(=O)[C@H](CCCN=C(N)N)NC(=O)[C@H](CCCN=C(N)N)NC(=O)[C@H](CC(C)C)NC(=O)[C@H](Cc1ccccc1)NC(=O)CNC(=O)[C@@H](CC(=O)O)NC(=O)[C@@H](N)Cc1ccc(O)cc1)C(=O)N[C@@H](CCCN=C(N)N)C(=O)N1CCC[C@H]1C(=O)N[C@@H](CCCCN)C(=O)N[C@@H](CC(C)C)C(=O)N[C@@H](CCCCN)C(N)=O [listing 1 of 2 here] | 32 |  |  |  |  | 
10 | CC[C@H](C)[C@H](NC(=O)[C@H](CCCN=C(N)N)NC(=O)[C@H](CCCN=C(N)N)NC(=O)[C@H](CC(C)C)NC(=O)[C@H](Cc1ccccc1)NC(=O)CNC(=O)[C@@H](CC(=O)O)NC(=O)[C@@H](N)Cc1ccc(O)cc1)C(=O)N[C@@H](CCCN=C(N)N)C(=O)N1CCC[C@H]1C(=O)N[C@@H](CCCCN)C(=O)N[C@@H](CC(C)C)C(=O)N[C@@H](CCCCN)C(N)=O [listing 2 of 2 here] |  | 0.46 | 0.044 | 0.013 | 0.45 | 
11 | CC[C@H](C)[C@H](NC(=O)[C@H](CCCN=C(N)N)NC(=O)[C@H](CCCN=C(N)N)NC(=O)[C@@H]1CCNC(=O)C[C@@H](NC(=O)[C@@H](N)Cc2ccc(O)cc2)C(=O)NCC(=O)N[C@@H](Cc2ccccc2)C(=O)N1)C(=O)N[C@@H](CCCN=C(N)N)C(=O)N1CCC[C@@H]1C(=O)N[C@@H](CCCCN)C(=O)N[C@@H](CC(C)C)C(=O)N[C@@H](CCCCN)C(N)=O |  |  |  |  |  | Ki ratio [6]: kappa/mu/delta
12 | CC[C@H](C)[C@H](NC(=O)[C@H](CCCN=C(N)N)NC(=O)[C@H](CCCN=C(N)N)NC(=O)[C@H](CN=C(N(C)C)N(C)C)NC(=O)[C@H](Cc1ccccc1)NC(=O)CNC(=O)[C@@H](CC(=O)O)NC(=O)[C@@H](N)Cc1ccc(O)cc1)C(=O)N[C@@H](CCCN=C(N)N)C(=O)N1CCC[C@H]1C(=O)N[C@@H](CCCCN)C(=O)N[C@@H](CC(C)C)C(=O)N[C@@H](CCCCN)C(N)=O | 48 | 0.46 | 4.31 | 0.16 | 0.21 | Ki ratio [7]: mu/kappa/delta
13 | CC[C@H](C)[C@H](NC(=O)[C@H](CCCN=C(N)N)NC(=O)[C@H](CCCN=C(N)N)NC(=O)[C@@H]1CNC(=O)C[C@@H](NC(=O)[C@@H](N)Cc2ccc(O)cc2)C(=O)NCC(=O)N[C@@H](Cc2ccccc2)C(=O)N1)C(=O)N[C@@H](CCCN=C(N)N)C(=O)N1CCC[C@H]1C(=O)N[C@@H](CCCCN)C(=O)N[C@@H](CC(C)C)C(=O)N[C@@H](CCCCN)C(N)=O [listing 2 of 2 here] | 138 |  |  |  |  | 
14 | CC[C@H](C)[C@H](NC(=O)[C@H](CCCN=C(N)N)NC(=O)[C@H](CCCN=C(N)N)NC(=O)[C@@H]1CCCNC(=O)C[C@@H](NC(=O)[C@@H](N)Cc2ccc(O)cc2)C(=O)NCC(=O)N[C@@H](Cc2ccccc2)C(=O)N1)C(=O)N[C@@H](CCCN=C(N)N)C(=O)N1CCC[C@H]1C(=O)N[C@@H](CCCCN)C(=O)N[C@@H](CC(C)C)C(=O)N[C@@H](CCCCN)C(N)=O | 55 | 0.4 | 14.1 | 0.19 | 0.68 | Ki ratio [8]: mu/kappa/delta

Reference: ChEMBL document CHEMBL1128417, “Synthesis and opioid activity of conformationally constrained dynorphin A analogues. 1. Conformational constraint in the "message" sequence” (J Med Chem, 1995)
